Activity calls are given as the source filed them. The rule behind the calls is not given here.
Tests used:
[1] = target: T1, NAD-dependent protein deacetylase sirtuin-2 (Homo sapiens) (UniProt Q8IXJ6); assay: Substrate activity at recombinant human SIRT2 assessed as decrotonylation by measuring absorption peak for formation of N-NBD at 10 uM measured after 3 hrs in presence of NAD+ by UV-VS absorption spectra analysis
T1 sequence (whole entry): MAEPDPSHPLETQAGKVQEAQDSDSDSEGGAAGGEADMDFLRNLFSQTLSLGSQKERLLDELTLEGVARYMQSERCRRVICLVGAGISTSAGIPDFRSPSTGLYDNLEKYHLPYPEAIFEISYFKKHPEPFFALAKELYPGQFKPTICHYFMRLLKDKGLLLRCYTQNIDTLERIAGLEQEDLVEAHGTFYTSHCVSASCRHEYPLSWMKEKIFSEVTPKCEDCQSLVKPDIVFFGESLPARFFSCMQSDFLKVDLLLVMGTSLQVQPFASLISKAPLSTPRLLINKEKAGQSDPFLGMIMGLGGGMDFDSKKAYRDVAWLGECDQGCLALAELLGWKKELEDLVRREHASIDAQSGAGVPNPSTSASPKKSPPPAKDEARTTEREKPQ
Outline: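 Probe (10 μM, from 5 mM DMSO stock) reacted with recombinant purified Sirt2 (40 ng/μl) and 200 μM NAD+ in 20 mM HEPES pH 8.0 (1 mM MgCl2, 2.7 mM KCl, 150 mM NaCl) at 37 °C for 3 h. Absorbance spectra collected from 300 to 550 nm before and after the reaction.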

[2] = target: T1, NAD-dependent protein deacetylase sirtuin-2 (Homo sapiens); assay: Substrate activity at recombinant human SIRT2 assessed as decrotonylation by measuring increase in fluorescence intensity at 10 uM measured after 3 hrs in presence of NAD+ by fluorescence photometric method relative to control
Outline: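 Probe (10 μM) incubated 3 h at 37 °C with recombinant Sirt2 (40 ng/μl) and 200 μM NAD+ in 20 mM HEPES pH 8.0 with salts. Emission scanned 510–600 nm (excitation 480 nm, slit 5 nm). Signal compared with controls lacking enzyme and/or NAD+, and with probe alone; fold increase derived.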

[3] = target: T1, NAD-dependent protein deacetylase sirtuin-2 (Homo sapiens); assay: Substrate activity at recombinant human SIRT2 assessed as decrotonylation by measuring increase in fluorescence intensity at 10 uM in presence of NAD+ by fluorescence photometric method; settings: time hrs <=3, TDE = time-dependent effect
Outline: (§1)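 Recombinantly expressed, purified sirtuin (40 ng/μl) incubated with probe (10 μM, from 5 mM DMSO stock) and NAD+ at 37 °C in 20 mM HEPES pH 8.0 with 1 mM MgCl2, 2.7 mM KCl, 150 mM NaCl. Fluorescence read with excitation 480 nm, emission 545 nm.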

[4] = target: T2, NAD-dependent protein deacetylase sirtuin-1 (Homo sapiens) (UniProt Q96EB6); assay: Substrate activity at recombinant human SIRT1 assessed as decrotonylation by measuring increase in fluorescence intensity at 10 uM in presence of NAD+ by fluorescence photometric method; outline: as §1
T2 sequence (whole entry): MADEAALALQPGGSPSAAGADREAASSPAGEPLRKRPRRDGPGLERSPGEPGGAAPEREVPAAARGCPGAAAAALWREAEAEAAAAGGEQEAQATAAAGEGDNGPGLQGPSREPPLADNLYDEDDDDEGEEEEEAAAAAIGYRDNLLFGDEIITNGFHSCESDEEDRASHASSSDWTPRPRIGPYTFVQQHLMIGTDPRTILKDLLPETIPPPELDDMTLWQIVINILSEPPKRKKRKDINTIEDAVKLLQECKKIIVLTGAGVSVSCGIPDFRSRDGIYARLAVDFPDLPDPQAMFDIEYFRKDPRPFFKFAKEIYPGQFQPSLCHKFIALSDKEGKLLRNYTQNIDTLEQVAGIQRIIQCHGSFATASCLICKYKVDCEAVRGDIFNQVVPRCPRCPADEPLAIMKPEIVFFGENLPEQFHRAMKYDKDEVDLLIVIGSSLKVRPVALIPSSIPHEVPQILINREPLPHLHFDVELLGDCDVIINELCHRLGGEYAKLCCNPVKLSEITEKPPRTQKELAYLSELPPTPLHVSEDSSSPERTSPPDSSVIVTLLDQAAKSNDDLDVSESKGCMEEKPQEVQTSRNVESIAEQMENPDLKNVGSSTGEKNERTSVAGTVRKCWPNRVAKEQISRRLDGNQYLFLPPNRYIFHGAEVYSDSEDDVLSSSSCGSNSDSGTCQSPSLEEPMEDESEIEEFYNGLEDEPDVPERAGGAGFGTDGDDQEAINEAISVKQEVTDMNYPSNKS

[5] = target: NAD-dependent protein deacylase sirtuin-5, mitochondrial (Homo sapiens) (UniProt Q9NXA8); assay: Substrate activity at recombinant human SIRT5 assessed as decrotonylation by measuring increase in fluorescence intensity at 10 uM in presence of NAD+ by fluorescence photometric method; outline: as §1
Chain of NAD-dependent protein deacylase sirtuin-5, mitochondrial (Homo sapiens) (Q9NXA8 37-310 limits assumed): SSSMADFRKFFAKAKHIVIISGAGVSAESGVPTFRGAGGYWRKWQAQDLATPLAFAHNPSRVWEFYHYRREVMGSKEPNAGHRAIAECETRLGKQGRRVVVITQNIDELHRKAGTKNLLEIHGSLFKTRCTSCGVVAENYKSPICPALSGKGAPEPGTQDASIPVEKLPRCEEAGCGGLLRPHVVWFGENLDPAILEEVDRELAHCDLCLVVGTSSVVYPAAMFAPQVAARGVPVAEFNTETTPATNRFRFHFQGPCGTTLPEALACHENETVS

[6] = target: NAD-dependent protein deacylase sirtuin-6 (Homo sapiens) (UniProt Q8N6T7); assay: Substrate activity at recombinant human SIRT6 assessed as decrotonylation by measuring increase in fluorescence intensity at 10 uM in presence of NAD+ by fluorescence photometric method; outline: as §1
Chain of NAD-dependent protein deacylase sirtuin-6 (Homo sapiens) (Q8N6T7 whole entry): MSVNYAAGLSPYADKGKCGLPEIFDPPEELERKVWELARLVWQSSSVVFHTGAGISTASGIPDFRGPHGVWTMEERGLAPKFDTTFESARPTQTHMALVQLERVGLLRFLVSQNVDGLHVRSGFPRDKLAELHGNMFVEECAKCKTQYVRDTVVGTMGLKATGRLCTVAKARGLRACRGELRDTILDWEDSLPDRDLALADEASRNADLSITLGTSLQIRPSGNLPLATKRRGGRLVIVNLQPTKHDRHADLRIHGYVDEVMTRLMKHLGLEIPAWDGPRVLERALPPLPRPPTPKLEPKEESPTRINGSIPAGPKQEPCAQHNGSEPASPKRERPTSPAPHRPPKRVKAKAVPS

[7] = target: T3, NAD-dependent protein deacetylase sirtuin-3, mitochondrial (Homo sapiens) (UniProt Q9NTG7); assay: Substrate activity at recombinant human SIRT3 assessed as decrotonylation by measuring increase in fluorescence intensity at 10 uM in presence of NAD+ by fluorescence photometric method; outline: as §1
T3 sequence (whole entry): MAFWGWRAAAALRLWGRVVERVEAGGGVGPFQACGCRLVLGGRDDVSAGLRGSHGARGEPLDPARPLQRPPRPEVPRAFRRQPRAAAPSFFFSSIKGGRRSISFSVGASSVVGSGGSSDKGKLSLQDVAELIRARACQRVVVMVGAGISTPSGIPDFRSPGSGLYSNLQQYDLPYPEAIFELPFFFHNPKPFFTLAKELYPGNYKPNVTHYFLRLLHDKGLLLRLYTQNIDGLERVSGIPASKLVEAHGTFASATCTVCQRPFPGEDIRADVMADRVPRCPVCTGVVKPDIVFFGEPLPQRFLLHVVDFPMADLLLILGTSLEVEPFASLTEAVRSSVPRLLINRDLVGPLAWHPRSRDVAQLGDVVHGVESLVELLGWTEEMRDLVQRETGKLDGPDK

[8] = Binding affinity to lysine at 10 uM by fluorescence photometric method
Outline: (§2)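 Interferent test: probe at 10 μM treated with each species (amino acids, butylamine) at 100 μM, no enzyme; fluorescence spectra of the reaction mixtures recorded (excitation 480 nm).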

[9] = Binding affinity to histidine at 10 uM by fluorescence photometric method; outline: as §2
[10] = Binding affinity to cysteine at 10 uM by fluorescence photometric method; outline: as §2

Row | Activity [1] [nm] | fold change (FC) [2] | Activity [3] | Activity [4] | Activity [5] | Activity [6] | Activity [7] | Activity [8] | Activity [9] | Activity [10] | Structure (SMILES)
1 | 480 | 5 | Tde | Active | inactive | inactive | inactive | inactive | inactive | inactive | C/C=C/C(=O)NCCCC[C@H](NC(=O)OC(C)(C)C)C(=O)NCCOCCOc1ccc([N+](=O)[O-])c2nonc12
2 |  |  |  | Active | inactive | inactive | inactive |  |  |  | C/C=C/C(=O)NCCCC[C@H](NC(=O)CNC(=O)[C@H](CC(C)C)NC(C)=O)C(=O)NCCOCCOc1ccc([N+](=O)[O-])c2nonc12
